Test results from ChEMBL document CHEMBL2086284, “(Z)-1-aryl-3-arylamino-2-propen-1-ones, highly active stimulators of tubulin polymerization: synthesis, structure-activity relationship (SAR), tubulin polymerization, and cell growth inhibition studies” (J Med Chem, 2012).

Legend:
DU-145 = assay: Cytotoxicity against androgen receptor-deficient human DU145 cells after 96 hrs by trypan blue exclusion assay; format: functional, cell-based; conditions: DU-145, 96 h
How it was run: (§1)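 Cells grown in DMEM or RPMI with 10% FBS and penicillin-streptomycin. Seeded at 1.0 × 10^5 cells/mL/well in 6-well dishes; compounds were added 24 h later at various concentrations. Viable cells were counted by trypan blue exclusion from duplicate wells after 96 h of treatment, giving a dose-response endpoint.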

K562 = assay: Cytotoxicity against human K562 cells after 96 hrs by trypan blue exclusion assay; format: functional, cell-based; conditions: K562, 96 h; how it was run: as §1

Compound | IC50 (DU-145) [nM] | IC50 (K562) [nM]
COc1cc(C(=O)/C=C\Nc2cnc3ccccc3c2)cc(OC)c1OC | 500 | 750
COc1cc(C(=O)/C=C\Nc2ccc(Cl)cc2)cc(OC)c1OC | 500 | 250
COc1cc(C(=O)/C=C\Nc2cccc(O)c2)cc(OC)c1OC | 750 | 500
COc1ccc(N/C=C\C(=O)c2cc(OC)c(OC)c(OC)c2)cc1Cl | 200 | 250
COc1ccc(N/C=C\C(=O)c2cc(OC)c(OC)c(OC)c2)cc1 | 500 | 500
COc1cc(C(=O)/C=C\Nc2ccc3[nH]ccc3c2)cc(OC)c1OC | 200 | 500
COc1cc(N/C=C\C(=O)c2cc(OC)c(OC)c(OC)c2)cc(OC)c1OC | 40000 | 25000
COc1cc(C(=O)/C=C\Nc2cccc3cc[nH]c23)cc(OC)c1OC | 2500 | 2500
COc1cc(C(=O)/C=C\Nc2ccc(C(F)(F)F)cc2)cc(OC)c1OC | 500 | 500
COc1ccc(N/C=C\C(=O)c2cc(OC)c(OC)c(OC)c2)cc1F | 250 | 250
COc1ccc(N/C=C\C(=O)c2ccc(OC)cc2)cc1 | 75000 | 100000
COc1cc(OC)c(N/C=C\C(=O)c2cc(OC)c(OC)c(OC)c2)c(OC)c1 | 75000 | 50000
COc1cc(OC)c(C(=O)/C=C\Nc2ccc(Cl)cc2)c(OC)c1 | 25000 | 25000
COc1cc(C(=O)/C=C\Nc2ccc3[nH]c(C)cc3c2)cc(OC)c1OC | 600 | 750
COc1cc(C(=O)/C=C\Nc2cccc3[nH]ncc23)cc(OC)c1OC | 750 | 2500
COc1cc(C(=O)/C=C\Nc2ccc(OC(F)(F)F)cc2)cc(OC)c1OC | 3000 | 20000
COc1ccc(N/C=C\C(=O)c2cc(OC)c(OC)c(OC)c2)cc1O | 100 | 100
